Experimental data taken from ChEMBL document CHEMBL1142606, “Antibiotic bisanthraquinones produced by a streptomycete isolated from a cyanobacterium associated with Ecteinascidia turbinata” (J Nat Prod, 2006).

How the values were obtained:
[1] = tested on: Staphylococcus aureus; assay: Antibacterial activity against methicillin-resistant Staphylococcus aureus ATCC 43300 after 18 hrs by broth dilution assay; format: functional, organism-based; details: ATCC 43300, 18 h
Outline: (§1)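 Broth dilution; MRSA ATCC 43300 in trypticase soy medium, VRE ATCC 51299 in brain heart infusion medium. Cultures grown 14 h on rotary shaker at 38 °C, diluted to A600 0.04-0.06, then further 10-fold, dispensed to microtiter wells. Compounds tested in dilution series, ten replicates each; growth read as A600 after 18 h; IC50 reported.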

[2] = tested on: Enterococcus faecalis; assay: Antibacterial activity against vancomycin-resistant Enterococcus faecalis ATCC 51299 after 18 hrs by broth dilution assay; format: functional, organism-based; details: ATCC 51299, 18 h; outline: as §1
[3] = Cytotoxicity against human HCT 116 cells; format: functional, cell-based

SMILES | IC50 [1] | IC50 [2] | IC50 [3] [µM]
CC1=CC(O)=C2C(=O)c3c(O)cccc3[C@@]34Oc5c(ccc6c5C(=O)c5c(O)cc(C)cc5C6=O)C23[C@@H]1[C@H](C)O4 (stereo partly specified) | 31 µM | 130 µM | 6.6
Cc1cc(O)c2c(c1)C(=O)c1ccc3c(c1C2=O)O[C@@]12O[C@@H](C)[C@H]4C31C(=C(O)C[C@@]4(C)O)C(=O)c1c(O)cccc12 (stereo partly specified) | 0.15 µM | 2 µM | 3.3
Cc1cc(O)c2c(c1)C(=O)c1ccc3c(c1C2=O)O[C@@]12O[C@@H](C)[C@@]4(O)C31C(=C(O)C[C@@]4(C)O)C(=O)c1c(O)cccc12 (stereo partly specified) | 0.36 µM | 12 µM | 5.6
CN(C)[C@@H]1C(O)=C(C(N)=O)C(=O)[C@@]2(O)C(O)=C3C(=O)c4c(O)cccc4[C@@](C)(O)[C@H]3C[C@@H]12 [TETRACYCLINE] | 0.2 µg/mL | 0.7 µg/mL | 
